Laboratory results from ChEMBL document CHEMBL1154198, “Chemical genetics of Plasmodium falciparum” (Nature, 2010).

Columns and labels:
Leishmania major = assay: ST_JUDE: Cytotoxicity using Alamar Blue to measure viability of Leishmania major; format: functional, organism-based
How it was run: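 L. major promastigotes; drug susceptibility read with Alamar Blue.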

Plasmodium falciparum [1] = assay: ST_JUDE: Cytotoxicity against Plasmodium falciparum SB-A6; format: functional, organism-based
Plasmodium falciparum [2] = assay: ST_JUDE: Cytotoxicity against Plasmodium falciparum W2; format: functional, organism-based
Trypanosoma brucei = assay: ST_JUDE: Cytotoxicity using luciferase to measure ATP as an indicator of the viability of Trypanosoma brucei; format: functional, organism-based
Toxoplasma gondii = assay: ST_JUDE: Growth inhibition of to Toxoplasma gondii, in human U-2OS cells, as measured by luciferase.; format: functional, organism-based; conditions: RH, U2OS
How it was run: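 T. gondii parasites engineered to express luciferase; drug sensitivity read by luminescence.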

Plasmodium falciparum [3] = assay: ST_JUDE: Plasmodium falciparum 3D7 EC50 (uM) as measured by SYBR green dye; format: functional, organism-based
[4] = ST_JUDE: Cytotoxicity using luciferase to measure ATP as an indicator of the viability of human Burkitt''s lymphoma lymphoblast cells (Raji); format: toxicity, cell-based
Plasmodium falciparum [5] = assay: ST_JUDE: Cytotoxicity against Plasmodium falciparum 3D7; format: functional, organism-based
How it was run: (§1)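 Asexual P. falciparum grown in human erythrocytes, exposed to compounds for 72 h, and growth read as the DNA quantity in treated versus control cultures. Dose-response run at 12 concentrations from 10 μM to 5 nM.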

[6] = ST_JUDE: Cytotoxicity using luciferase to measure ATP as an indicator of the viability of human foreskin fibroblast cells (BJ); format: toxicity, cell-based
Plasmodium falciparum [7] = assay: ST_JUDE: Cytotoxicity against Plasmodium falciparum K1; format: functional, organism-based; how it was run: as §1
Plasmodium falciparum [8] = assay: ST_JUDE: Plasmodium falciparum K1 EC50 (uM) as measured by SYBR green dye; format: functional, organism-based
Plasmodium falciparum [9] = assay: ST_JUDE: Cytotoxicity against Plasmodium falciparum Dd2; format: functional, organism-based
[10] = ST_JUDE: Cytotoxicity using luciferase to measure ATP as an indicator of the viability of human epithelial embryonic kidney cells (HEK293); format: toxicity, cell-based
Plasmodium falciparum [11] = assay: ST_JUDE: Cytotoxicity against Plasmodium falciparum V1/S; format: functional, organism-based
[12] = ST_JUDE: Cytotoxicity using luciferase to measure ATP as an indicator of the viability of human epithelial hepatocellular carcinoma cells (HepG2); format: toxicity, cell-based
Plasmodium falciparum [13] = assay: ST_JUDE: Cytotoxicity against Plasmodium falciparum D10 transfected with yeast DHOD; format: functional, organism-based

Row | Compound | EC50 (Leishmania major) [µM] | EC50 (Plasmodium falciparum [1]) [µM] | EC50 (Plasmodium falciparum [2]) [µM] | EC50 (Trypanosoma brucei) [µM] | EC50 (Toxoplasma gondii) [µM] | EC50 (Plasmodium falciparum [3]) [µM] | EC50 [4] [µM] | EC50 (Plasmodium falciparum [5]) [µM] | EC50 [6] [µM] | EC50 (Plasmodium falciparum [7]) [µM] | EC50 (Plasmodium falciparum [8]) [µM] | EC50 (Plasmodium falciparum [9]) [µM] | EC50 [10] [µM] | EC50 (Plasmodium falciparum [11]) [µM] | EC50 [12] [µM] | EC50 (Plasmodium falciparum [13]) [µM]
1 | CC1=NC2=C(C(=O)CC(c3ccc(Cl)cc3)C2)C(c2ccc(F)cc2)/C1=C(\O)OC(C)C (stereo not drawn) | > 17 | 0.46 | 0.655 | 1.56 | > 21.8 | 0.775 | > 39.8 | 0.989 | > 39.8 | 0.436 | 0.779 | 1.3 | > 39.8 | 0.821 | > 39.8 | 0.649
2 | CC(CNC(=O)c1cn(C2CCCCC2)cc(C(=O)NC(C)(C)C)c1=O)c1ccccc1 (stereo not drawn) | > 22.6 | 0.109 | > 13.6 | > 50.7 | > 28.9 | 0.0937 | > 52.8 | 0.321 | > 52.8 | 0.705 | 8.05 | 2.18 | > 52.8 | > 13.6 | > 52.8 | 0.15
3 | COc1ccc(C2CC3=NC(C)=C(C(=O)OC(C)C)C(c4ccccc4OC)C3=C(O)C2)cc1OC (stereo not drawn) | > 19.2 | 0.367 | 0.24 | 16.4 | 11.4 | 1.39 | > 44.8 | 0.711 | > 44.8 | 0.396 | 0.997 | 0.812 | > 44.8 | 0.434 | > 44.8 | 0.637
4 | CCOc1ccc2nc(C)cc(Nc3ccc(Cl)cc3)c2c1 | 0.379 | 0.295 | 0.755 | 8.1 | > 21.7 | 0.444 | 19.8 | 1.07 | 8.78 | 4.08 | 1.34 | 0.577 | 21.2 | 2.77 | 7.26 | 0.536
5 | COc1ccc(Nc2cc(C)c3ccc(O)cc3n2)cc1 | > 20.3 | 1.23 | 0.284 | > 45.4 | 25.4 | 0.545 | > 47.4 | 0.688 | > 47.4 | 0.241 | 0.216 | 0.709 | > 47.4 | 0.307 | 43 | 1.07
6 | CCOC(=O)C1=C(C)N=c2s/c(=C/c3ccccc3O)c(=O)n2C1c1ccccc1 (stereo not drawn) | > 15.7 | 0.513 | 2.21 | 6.97 | > 20.1 | > 15 | > 36.6 | 0.317 | > 36.6 | 0.343 | 0.39 | 2.18 | > 36.6 | > 9.41 | > 36.6 | 0.486
7 | CCOc1ccc(Nc2cc(C)c3ccc(O)cc3n2)cc1 | > 22.1 | 0.461 | 0.233 | 21.7 | > 28.3 | 0.483 | 34.4 | 0.714 | > 51.7 | 0.158 | 0.153 | 0.629 | > 51.7 | 0.195 | 30.4 | 0.504
8 | CN(C)c1cc[n+](CC(=O)c2ccc(Br)cc2)cc1 | > 13.2 | > 7.92 | > 7.92 | > 29.6 | > 16.9 | 1.09 | > 30.8 | 1.61 | > 30.8 | 2.61 | 1.5 | 1.03 | > 30.8 | > 7.92 | > 30.8 | 4.3
9 | COc1ccc(C2CC(=O)C3=C(C2)NC(=O)CC3c2ccc(OC)c(OC)c2)cc1 (stereo not drawn) | > 19.4 | 2.32 | 2.21 | > 43.5 | > 24.9 | 0.919 | > 45.4 | 1.24 | > 45.4 | 1.51 | 1.32 | 1.31 | > 45.4 | > 11.7 | > 45.4 | 1.64
10 | Cc1ccc(C)c(NC(=O)CC2C(=O)N(c3ccccc3)C(=S)N2Cc2ccco2)c1 (stereo not drawn) | > 18.9 | 0.385 | 0.292 | > 42.3 | > 24.1 | 0.259 | 41 | 2.51 | > 44.1 | 2.72 | 0.395 | 0.428 | > 44.1 | 0.361 | > 44.1 | 0.449
11 | CCCO/C(O)=C1\C(C)=NC2=C(C(=O)CC(c3ccc(OC)cc3)C2)C1c1ccccc1F (stereo not drawn) | > 19.1 | 0.243 | 0.0839 | 9.66 | > 24.4 | 0.549 | > 44.6 | 0.495 | > 44.6 | 0.281 | 0.439 | 0.637 | > 44.6 | 0.375 | > 44.6 | 0.419
12 | CCOc1ccccc1N1CCN(Cc2cc(Br)cc(OC)c2O)CC1 | > 15.7 | 1.14 | 2.93 | > 35.3 | > 20.1 | 1.21 | > 36.8 | 1.51 | > 36.8 | 0.478 | 1.11 | 1.17 | > 36.8 | 0.643 | > 36.8 | 2.42
13 | CCO/C(O)=C1\C(C)=NC2=C(C(=O)CC(c3ccc(OC)c(OC)c3)C2)C1c1ccccc1C (stereo not drawn) | > 18.3 | 0.0875 | 0.0549 | > 40.9 | > 23.4 | 0.102 | > 42.7 | 0.0971 | > 42.7 | 0.12 | 0.135 | 0.0965 | > 42.7 | 0.104 | > 42.7 | 0.0877
